Entries after “also recorded” stand apart in the source; their conditions may differ.
What was measured:
[1] = target: Human TOP2A (Homo sapiens, UniProt P11388); test: TOP2A decatenation assay; format: biochemical; settings: screen at 30 μM / SAR discussion
In short: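 For screening, TOP2A (3U/reaction) was preincubated 20 min at 37 °C with 30 μM test compound in 1.2% DMSO. Then 2 mM ATP and 35 ng kDNA were added for 1 h at 37 °C. Products ran on 0.8% agarose in TBE with 0.2 μg/mL ethidium bromide (1 h, 100 V), and decatenated bands were compared with vehicle. Dose-responses used 2-fold dilutions (58.6 nM–30 μM) and 4U enzyme.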

[2] = target: hTopoIIα (Homo sapiens, UniProt P11388); test: TOP2A ATPase assay; format: biochemical; settings: ATP hydrolysis, Vmax unchanged, KM shifts
hTopoIIα, sequence (P11388 whole entry): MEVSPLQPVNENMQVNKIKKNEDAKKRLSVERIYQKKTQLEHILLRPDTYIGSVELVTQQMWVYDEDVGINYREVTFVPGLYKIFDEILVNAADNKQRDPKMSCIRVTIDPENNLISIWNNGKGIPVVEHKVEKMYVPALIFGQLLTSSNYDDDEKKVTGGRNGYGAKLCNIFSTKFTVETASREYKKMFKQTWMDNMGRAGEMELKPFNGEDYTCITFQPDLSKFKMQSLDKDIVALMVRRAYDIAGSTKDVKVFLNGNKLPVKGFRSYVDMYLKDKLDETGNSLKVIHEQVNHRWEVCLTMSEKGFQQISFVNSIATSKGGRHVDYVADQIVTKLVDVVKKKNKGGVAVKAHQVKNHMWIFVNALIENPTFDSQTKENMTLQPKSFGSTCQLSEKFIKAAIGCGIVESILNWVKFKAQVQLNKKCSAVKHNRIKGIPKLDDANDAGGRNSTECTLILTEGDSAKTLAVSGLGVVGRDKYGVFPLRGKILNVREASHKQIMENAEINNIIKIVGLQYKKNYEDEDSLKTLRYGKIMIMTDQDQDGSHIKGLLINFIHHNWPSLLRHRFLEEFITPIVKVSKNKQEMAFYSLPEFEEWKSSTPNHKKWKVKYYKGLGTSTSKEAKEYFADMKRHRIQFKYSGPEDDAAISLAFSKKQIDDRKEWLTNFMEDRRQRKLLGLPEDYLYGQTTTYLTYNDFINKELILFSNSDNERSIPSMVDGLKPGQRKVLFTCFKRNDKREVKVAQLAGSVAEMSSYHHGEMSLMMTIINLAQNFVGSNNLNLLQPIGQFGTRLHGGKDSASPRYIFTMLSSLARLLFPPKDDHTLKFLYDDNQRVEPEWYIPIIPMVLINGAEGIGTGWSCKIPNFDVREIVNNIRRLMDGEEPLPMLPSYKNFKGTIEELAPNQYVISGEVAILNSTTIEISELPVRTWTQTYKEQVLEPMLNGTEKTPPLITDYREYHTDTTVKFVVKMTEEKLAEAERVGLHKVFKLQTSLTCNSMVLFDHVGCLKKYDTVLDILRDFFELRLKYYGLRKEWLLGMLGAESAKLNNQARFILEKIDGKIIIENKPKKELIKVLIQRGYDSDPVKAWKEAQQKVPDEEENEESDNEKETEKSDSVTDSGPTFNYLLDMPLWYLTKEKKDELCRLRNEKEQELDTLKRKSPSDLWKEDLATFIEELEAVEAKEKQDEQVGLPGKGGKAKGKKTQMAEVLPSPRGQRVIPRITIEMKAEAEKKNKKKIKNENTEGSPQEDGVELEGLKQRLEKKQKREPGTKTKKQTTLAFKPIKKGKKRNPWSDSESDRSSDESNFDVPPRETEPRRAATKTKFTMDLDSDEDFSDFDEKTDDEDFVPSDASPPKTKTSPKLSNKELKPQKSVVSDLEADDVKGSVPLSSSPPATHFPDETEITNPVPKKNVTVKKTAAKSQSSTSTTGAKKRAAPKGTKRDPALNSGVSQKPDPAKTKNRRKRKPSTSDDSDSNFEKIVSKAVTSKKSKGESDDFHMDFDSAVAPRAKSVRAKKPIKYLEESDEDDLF

[3] = system: SW620; test: γ-H2AX DNA damage assay; format: cell-based; settings: concentration range 0–40 μM
[4] = system: TOP2A-dependent TCF-transcription in SW620-TOP tumor organoids; test: 3D tumor organoid TOPflash reporter assay; format: cell-based
In short: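 SW620 cells stably carrying pCDH-TOPflash-luc-EF1-puro were seeded at 5,000 cells/well in ultra-low-attachment U-bottom wells, centrifuged, given 2% Matrigel (final) and grown 72 h in phenol red-free RPMI-1640 with 5% FBS. Organoids were treated 72 h. One-Glo luciferase and CellTiter-Glo 3D were added 1:1 and luminescence read. TCF signal was normalised to viability, then to DMSO controls.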

[5] = system: caspase 3 and 7 activity in SW620 tumor organoids; test: Tumor organoid caspase 3/7 activity; format: cell-based; settings: higher doses, vs DMSO
In short: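 SW620 cells were seeded at 2,000/well in round-bottom ultra-low-attachment 384-well plates in RPMI-1640 with 5% FBS and 2% Matrigel, grown 72 h, then treated with a range of doses for 72 h. Caspase-Glo 3/7 was added 1:1, plates shaken 30 min, and luminescence read. Staurosporine served as positive control and 0.4% DMSO as negative control.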

[6] = system: SW620 cells; test: Tumor organoid CSC stemness assay; format: cell-based; settings: SW620 cells pretreated 24 h, colonies over seven days, vs DMSO
[7] = system: SW620 tumor organoids; test: SW620 tumor organoid growth in volume; format: cell-based; settings: 72 h, vs DMSO
[8] = Microsome stability studies; format: in vitro ADME; settings: mouse microsomes; for microsomal stability (in words): Phase I, 0 to 60 min
In short: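 Female CD-1 mouse liver microsomes (0.5 mg/mL) with 1.5 mM NADPH in 0.1 M phosphate buffer, pH 7.4, were pre-warmed 5 min at 37 °C. Reactions were started with 1 μg/mL test compound and run at 37 °C. Aliquots taken over 0–60 min were quenched with equal-volume acetonitrile and centrifuged (20,000g, 10 min) for LCMS. Compound-stability controls under reaction conditions were included.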

[9] = In vivo PK studies; settings: female CD-1 mice, single IP 50 mg/kg, plasma
In short: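 Female CD-1 mice got one IP dose of 50 mg/kg in 100% DMSO. Blood was sampled from 0.25–24 h, three mice per time point (21 per compound), into sodium heparin. Plasma was spun out (1800xg, 10 min, 4 °C), frozen at −80 °C, mixed 1:1 with ACN acidified with formic or trifluoroacetic acid (0.1%, varying by compound), centrifuged and analysed by LC-MS/MS.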

[10] = Compound aqueous solubility in PBS; format: physicochemical; settings: ratio to prototype 7
In short: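 Test compound (1 mg) was dissolved in 200 μL 10% DMSO in PBS, pH 7.4, and equilibrated as for the 1-propanol solutions (18 h, 25 °C), then centrifuged. The UV absorption spectrum was compared with a fully saturated 1-propanol solution, and solubility was calculated by linear regression.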

[11] = system: TOP2A mediated TCF-transcription; settings: cited from earlier work
[12] = cited from earlier work
[13] = cited from earlier work; remark: listed apart in the source

Human TOP2A, sequence (P11388 whole entry): as above

## CC(=O)Nc1ccc2c(-c3cc(F)ccc3O)ccnc2c1O [Compound 7, 7-Acetamido-4-(5-fluoro-2-hydroxyphenyl)-8-hydroxyquinoline]
[1]
  inhibition of TOP2A decatenation (in words): complete inhibition
[2]
  mode of TOP2A inhibition: competitive mode of inhibition
[3]
  DNA double stranded breaks (H2AX S139 phosphorylation immunofluorescence): do not cause DNA DSBs
[4]
  inhibition of TOP-activity (TOPflash) in words: significantly inhibit
[5]
  induction of apoptosis (caspase 3 and 7 cleavage) in words: induce apoptosis
[6]
  colony formation (clonogenic assay): inhibit colony formation
[7]
  tumor organoid growth in volume: significantly inhibited tumor organoid growth
[8]
  microsomal stability (in words): metabolized faster within the first 30 minutes
[9]
  CL: 64.5 mL/min/kg

## CC(=O)Nc1ccc2c(-c3ccccc3)ccnc2c1O [Compound 28, 7-Acetamido-4-(phenyl)-8-hydroxyquinoline]
[8]
  microsomal stability (in words): biphasic kinetics

## CC(=O)Nc1ccc2c(-c3ccc(F)cc3)ccnc2c1O [Compound 30, 7-Acetamido-4-(4-fluorophenyl)-8-hydroxyquinoline]
[1]
  inhibition of TOP2A decatenation (in words): activity is lost

## CC(=O)Nc1ccc2c(-c3cccc(C(F)(F)F)c3)ccnc2c1O [Compound 31, 7-Acetamido-4-((3-trifluoromethyl)phenyl)-8-hydroxyquinoline]
[1]
  inhibition of TOP2A decatenation (in words): excellent inhibitory activity
[8]
  microsomal stability (in words): not readily transformed by Phase I metabolic enzymes

## CC(=O)Nc1ccc2c(-c3ccc(C(F)(F)F)cc3)ccnc2c1O [Compound 32, 7-Acetamido-4-((4-trifluoromethyl)phenyl)-8-hydroxyquinoline]
[1]
  inhibition of TOP2A decatenation (in words): excellent inhibitory activity

## CC(=O)Nc1ccccc1-c1ccnc2c(O)c(NC(C)=O)ccc12 [Compound 34, 7-Acetamido-4-(2-acetamidophenyl)-8-hydroxyquinoline]
[1]
  inhibition of TOP2A decatenation (in words): significant loss of activity

## CC(=O)Nc1ccc(-c2ccnc3c(O)c(NC(C)=O)ccc23)cc1 [Compound 35, 7-Acetamido-4-(4-acetamidophenyl)-8-hydroxyquinoline]
[1]
  inhibition of TOP2A decatenation (in words): restored inhibitory activity
[8]
  microsomal stability (in words): not readily transformed by Phase I metabolic enzymes

## CC(=O)Nc1cccc(-c2ccnc3c(O)c(NC(C)=O)ccc23)c1 [Compound 36, 7-Acetamido-4-(3-acetamidophenyl)-8-hydroxyquinoline]
[1]
  inhibition of TOP2A decatenation (in words): significant loss of activity

## CC(=O)Nc1ccc2c(-c3cc(C(F)(F)F)ccc3O)ccnc2c1O [Compound 37, 7-Acetamido-4-(2-hydroxy-5-trifluoromethylphenyl)-8-hydroxyquinoline]
[1]
  inhibition of TOP2A decatenation (in words): excellent inhibitory activity

## CC(=O)Nc1ccc2c(-c3cc(Cl)ccc3O)ccnc2c1O [Compound 38, 7-Acetamido-4-(5-chloro-2-hydroxyphenyl)-8-hydroxyquinoline]
[1]
  inhibition of TOP2A decatenation (in words): did not inhibit

## O=C(CCN1CCOCC1)Nc1ccc2c(-c3cc(F)ccc3O)ccnc2c1O [Compound 42, 4-(5-fluoro-2-hydroxyphenyl)-8-hydroxy-7-(3-(morpholin-4-yl)propanamido)quinoline]
[5]
  induction of apoptosis (caspase 3 and 7 cleavage) in words: induce apoptosis
[7]
  tumor organoid growth in volume: significantly inhibited tumor organoid growth
[8]
  microsomal stability (in words): least stable
[10]
  solubility in PBS compared to prototype 7: 3.4 times
[9]
  CL: 62.2 mL/min/kg

## CC(=O)Nc1ccc2c(-c3cc4ccccc4o3)ccnc2c1O [Compound 53, 7-Acetamido-4-(2-benzofuranyl)-8-hydroxyquinoline]
[1]
  inhibition of TOP2A decatenation (in words): complete inhibitory activity
[8]
  microsomal stability (in words): not readily transformed by Phase I metabolic enzymes
[9]
  CL: 283.2 mL/min/kg

## CC(=O)Nc1ccc2c(-c3cc4ccccc4s3)ccnc2c1O [Compound 54, 7-Acetamido-4-(benzo[b]thiophen-2-yl)-8-hydroxyquinoline]
[1]
  inhibition of TOP2A decatenation (in words): inhibition was lost

## CC(=O)Nc1ccc2c(-c3ccco3)ccnc2c1O [Compound 55, 7-Acetamido-4-(2-furanyl)-8-hydroxyquinoline]
[1]
  inhibition of TOP2A decatenation (in words): significant loss of activity

## CC(=O)Nc1ccc2c(-c3ccsc3)ccnc2c1O [Compound 58, 7-Acetamido-4-(thiophen-3-yl)-8-hydroxyquinoline]
[1]
  inhibition of TOP2A decatenation (in words): improves activity compared to the 3-furanyl analog 56
[8]
  microsomal stability (in words): metabolized faster within the first 30 minutes; also recorded: biphasic kinetics

## O=C(CN1CCOCC1)Nc1ccc2c(-c3cc4ccccc4o3)ccnc2c1O [Compound 60, 4-(2-benzofuranyl)-8-hydroxy-7-(2-(morpholin-4-yl)acetamido)quinoline]
[5]
  induction of apoptosis (caspase 3 and 7 cleavage) in words: induce apoptosis
[7]
  tumor organoid growth in volume: significantly inhibited tumor organoid growth
[8]
  microsomal stability (in words): not readily transformed by Phase I metabolic enzymes
[9]
  CL: 137 mL/min/kg

## O=C(CCN1CCOCC1)Nc1ccc2c(-c3cc4ccccc4o3)ccnc2c1O [Compound 61, 4-(2-benzofuranyl)-8-hydroxy-7-(3-(morpholin-4-yl)propanamido)quinoline]
[8]; female, CD-1, mouse, pH 7.4
  half-life at 1 μg/mL: 15 min
[8]
  microsomal stability (in words): not readily transformed by Phase I metabolic enzymes
[9]
  CL: 61.8 mL/min/kg

## COc1cc([C@@H]2c3cc4c(cc3[C@@H](O[C@@H]3O[C@@H]5CO[C@@H](C)O[C@H]5[C@H](O)[C@H]3O)[C@H]3COC(=O)[C@H]23)OCO4)cc(OC)c1O [etoposide]
[11]
  effect on TOP2A mediated TCF-transcription: do not inhibit

## O=C1NC(=S)NC(=O)C1C(=O)Nc1ccccc1 [merbarone]
[11]
  effect on TOP2A mediated TCF-transcription: do not inhibit

## Cn1ccc2c(c1=O)C(=O)c1nccc3c1c-2nc1ccccc13 [neo, neoamphimedine]
[2]
  mode of TOP2A inhibition: competitive mode of inhibition
[3]
  DNA double stranded breaks (H2AX S139 phosphorylation immunofluorescence): do not cause DNA DSBs
[11]
  effect on TOP2A mediated TCF-transcription: prevents TCF-transcription
[12]
  solubility in water: insoluble
[13]
  metabolic stability: metabolically unstable

— publication PMC7723234 (Journal of medicinal chemistry, 2019)
